The nature of data set [1]: Selectivity index, ratio of IC50 for cytostatic activity against human HepG2 cells to MIC for antimycobacterial activity against Mycobacterium tuberculosis H37Rv ATCC 27294. Type of data set: toxicity, cell-based. Conditions: read-out: Selectivity Index. An outline of the steps: (§1)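 MTT assay on MonoMac6 or HepG2 cells after 24 h exposure, top concentration 200 µM. SI = IC50 (µM)/MIC (µM) against H37Rv from the 4-week Sula medium assay.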

The test system of data set [2] is Mycobacterium tuberculosis. The data set can be described thus: […] antimycobacterial activity against Mycobacterium tuberculosis H37Rv ATCC 27294 infected in human MONO-MAC-6 cells assessed as reduction in colony forming unit at 250 uM for 6 days by colony counting based analysis. Type of data set: functional, organism-based. Conditions: time 6.0 day. An outline of the steps: (§2)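 MonoMac6 monolayers infected with H37Rv, then treated with compound at 125 or 250 µM for 3 days. Treatment repeated with fresh compound solution for another 3 days. Intracellular bacteria quantified as CFU against untreated infected cells.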

Data set [3] relates to Mycobacterium tuberculosis. Description: Antimycobacterial activity against Mycobacterium tuberculosis H37Rv ATCC 27294 assessed as reduction in colony forming unit after 28 days by serial dilution method. Type of data set: functional, organism-based. Particulars: time 28.0 day. The essentials: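 After the 4-week MIC incubation in Sula semisynthetic medium (pH 6.5), growth inhibition confirmed by plating on Löwenstein-Jensen solid medium and counting colony forming units.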

The nature of data set [4]: Selectivity index, ratio of IC50 for cytostatic activity against human MONO-MAC-6 cells to MIC for antimycobacterial activity against Mycobacterium tuberculosis H37Rv ATCC 27294. Type of data set: toxicity, cell-based. Conditions: read-out: Selectivity Index. An outline of the steps:
as §1

Data set [5] deals with Mycobacterium tuberculosis. The data set can be described thus: […] antimycobacterial activity against Mycobacterium tuberculosis H37Rv ATCC 27294 infected in human MONO-MAC-6 cells assessed as reduction in colony forming unit at 125 uM for 6 days by colony counting based analysis. Conditions: time 6.0 day. Type of data set: functional, organism-based. An outline of the steps:
as §2

In another data set the test system is HepG2. Description: Cytostatic activity against human HepG2 cells assessed as reduction in cell viability incubated for 24 hrs by MTT assay. Type of data set: functional, cell-based. Particulars: HepG2, 24 h. The essentials:
(§3)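 MTT viability assay after 24 h exposure of MonoMac6 human monocytic cells or HepG2 human hepatocellular carcinoma cells. Top concentration 200 μM. IC50 taken from dose-response curves as the concentration reducing viability to 50% of maximal.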
In general terms: Tetrazolium dyes change colour on reduction, which living cells bring about.

Data set [6] concerns Mycobacterium tuberculosis. The data set can be described thus: Antimycobacterial activity against Mycobacterium tuberculosis H37Rv ATCC 27294 assessed as reduction in bacterial growth after 21 days by serial dilution method. Particulars: H37Rv ATCC 27294, 504 h, time 21 day. Type of data set: functional. An outline of the steps:
(§4)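 Broth MIC in Sula semisynthetic medium, pH 6.5; 4-week incubation, with 21-day values […] where indicated. Drug-free inoculated bacteria served as growth control. MIC also expressed as drug content (µg/mL) = MIC (µM) × average SAL molar mass × number of SAL per conjugate / 1000.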

The test system of another data set is MONO-MAC-6. Description: Cytostatic activity against human MONO-MAC-6 cells assessed as reduction in cell viability incubated for 24 hrs by MTT assay. Type of data set: functional, cell-based. Particulars: MONO-MAC-6, 24 h. The essentials:
as §3

For data set [7], the system named is Mycobacteroides abscessus. The data set can be described thus: Antimycobacterial activity against Mycobacterium abscessus ATCC 19977 assessed as reduction in colony forming unit after 7 days by serial dilution method. Type of data set: functional, organism-based. Conditions: time 7.0 day. An outline of the steps:
(§5)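 MIC determined in Sula semisynthetic medium, pH 6.5, 1 week incubation. Growth inhibition confirmed by plating on Löwenstein-Jensen solid medium and counting CFU. Bacteria inoculated without drug served as growth control.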

Data set [8] can be described thus: Selectivity index, ratio of IC50 for cytotoxicity against mouse bone marrow derived macrophages to MIC for antimycobacterial activity against Mycobacterium tuberculosis H37Rv ATCC 27294. Type of data set: toxicity. Particulars: read-out: Selectivity Index. The essentials:
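Murine bone marrow-derived macrophages exposed for 48 h, top concentration 100 µM. Viability read by MTT and IC50 taken from dose-response curves. SI = IC50/MIC against H37Rv.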

The nature of data set [9]: Cytotoxicity against mouse bone marrow derived macrophages assessed as reduction in cell viability incubated for 48 hrs by MTT assay. Type of data set: toxicity, cell-based, Macrophage. The essentials: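 Murine bone marrow-derived macrophages exposed for 48 h, viability by MTT. Highest concentration tested 100 µM. IC50 taken from dose-response curves.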
Data set [10] relates to Mycobacteroides abscessus. Description: Antimycobacterial activity against Mycobacterium abscessus ATCC 19977 assessed as reduction in bacterial growth after 7 days by serial dilution method. Conditions: ATCC 19977, 168 h, time 7 day. Type of data set: functional. An outline of the steps: as §5
Data set [11] deals with Mycobacterium tuberculosis. Description: Antimycobacterial activity against Mycobacterium tuberculosis H37Rv ATCC 27294 assessed as reduction in bacterial growth after 28 days by serial dilution method. Type of data set: functional. Particulars: H37Rv ATCC 27294, 672 h, time 28 day. The essentials: as §4
A short description of data set [12]: Retention time of the compound by RP-HPLC analysis. Type of data set: physicochemical. The essentials:
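Analytical RP-HPLC on a C18 column (5 μm, 100 Å, 4.6 × 150 mm). Eluent A 0.1% TFA in water, eluent B 0.1% TFA in acetonitrile-water 80:20. Gradient 0% B for 5 min, to 60% B at 15 min, to 100% B at 25 min. Flow 1 mL/min, detection at 220 nm.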

Data set [13] is described as follows: Stability in rat liver lysosomal homogenate assessed as drug degradation at 50 uM and measured upto 24 hrs by HPLC-MS analysis. Type of data set: ADME, subcellular, Lysosome. Particulars: tissue homogenate. An outline of the steps:
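Conjugates incubated in rat liver lysosomal homogenate. Reaction mixtures sampled at 5 min, 1 h, 2 h, 4 h, 8 h and 24 h and analysed by HPLC-MS (chromatograms and mass spectra) to identify intact conjugate, fragments and cleavage sites.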

≈ marks a conversion by molar mass, not a printed value. Calls of active or inactive are those of the source. *1 amine or outer side, *2 acyl side, *3 side chain or, on linkers, in order; H or OH if unused. Where a SMILES comes first, the peptide text is derived from it. [ ]: non-standard residue; d: D form. The star is where a group is joined. X4 = O=C(Nc1ccc(C(F)(F)F)cc1)c1cc(/C=N\OCC(=O)*)ccc1O; X1 = C/C(=N\OCC(=O)[*:2])c1ccc(N[*:1])cc1; Benzoyl(5-Br-2-OH) = O=C(c1cc(Br)ccc1O)*; Palmitoyl = CCCCCCCCCCCCCCCC(=O)*; Decanoyl = CCCCCCCCCC(=O)*

For `C/C(=N\OCC(=O)N[C@H](C(=O)O)[C@@H](C)O)c1ccc(NC(=O)c2cc(Br)ccc2O)cc1`, the selectivity ratio in data set [1] and in [4] was greater than 0.5 each time. Also, the result in [2], in data set [3], in [5] and in data set [7] was Active. Besides, the IC50 in the data set on HepG2 and in the data set on MONO-MAC-6 was greater than 200 µM in each case. Also, in data set [6], the MIC (as a rule, the smallest concentration in the dilution series that meets the test's criterion for growth inhibition) came to 394 µM (≈ 200 µg/mL).

`CC(=O)c1ccc(NC(=O)c2cc(Br)ccc2O)cc1`: the selectivity ratio in data set [1] worked out at 2.1; in data set [4] it was 2.5; in data set [8], 10.2. Moreover, the outcome in data set [3] and in data set [7] was Active. For the same molecule, the concentration for half-maximal inhibition (IC50) (as a rule, the point on the concentration scale where inhibition reaches its midpoint) at 48 h in data set [9] turned out to be 76.5 µM. Besides, the IC50 in the data set on HepG2 was 15.9 µM; in the data set with MONO-MAC-6, 18.6 µM. The MIC in data set [10] turned out to be 59.8 µM (≈ 20 µg/mL); in data set [11], 7.5 µM (≈ 2.51 µg/mL).

For the molecule `C/C(=N\OCC(=O)NCC(=O)N[C@@H](Cc1ccccc1)C(=O)N[C@@H](CC(C)C)C(=O)NCC(=O)N[C@H](C(=O)N[C@@H](CCCCN)C(=O)N1CCC[C@H]1C(=O)N[C@@H](CCCCN)C(=O)NCC(=O)N[C@H](C(=O)N[C@@H](CCCCN)C(=O)N1CCC[C@H]1C(=O)N[C@@H](CCCCN)C(=O)NCC(=O)N[C@H](C(=O)N[C@@H](CCCCN)C(=O)N1CCC[C@H]1C(=O)N[C@@H](CCCCN)C(=O)NCC(=O)N[C@H](C(=O)N[C@@H](CCCCN)C(=O)N1CCC[C@H]1C(=O)N[C@@H](CCCCN)C(=O)NCC(N)=O)[C@@H](C)O)[C@@H](C)O)[C@@H](C)O)[C@@H](C)O)c1ccc(NC(=O)c2cc(Br)ccc2O)cc1`, the selectivity ratio in data set [1] was determined as 0.8; in [4], 0.6; in data set [8], 0.7. For the same molecule, in data set [9], the IC50 at 48 h is 92.1 µM. The same molecule gave a Retention_time in data set [12] of 15.7 min. In addition, the IC50 with HepG2 turned out to be 112 µM; in the data set on MONO-MAC-6 it was 86.6 µM. The Stability result in [13] is listed as “Unstable”.

Regarding `C/C(=N\OCC(=O)NCC(=O)O)c1ccc(NC(=O)c2cc(Br)ccc2O)cc1`, the selectivity ratio in data set [1] and in [4] was greater than 0.9 each time. Further, the result in data set [2], in data set [3], in data set [5] and in data set [7] was Active. Moreover, the IC50 in the data set with HepG2 and with MONO-MAC-6 was greater than 200 µM each time. For the same molecule, in data set [6], the MIC came out at 215 µM (≈ 100 µg/mL).

As to `C[C@@H](O)[C@H](NC(=O)CNC(=O)[C@H](CCCCN)NC(=O)[C@@H]1CCCN1C(=O)[C@H](CCCCN)NC(=O)[C@@H](NC(=O)CNC(=O)[C@H](CCCCN)NC(=O)[C@@H]1CCCN1C(=O)[C@H](CCCCN)NC(=O)[C@@H](NC(=O)CNC(=O)[C@H](CCCCN)NC(=O)[C@@H]1CCCN1C(=O)[C@H](CCCCN)NC(=O)[C@@H](NC(=O)CO/N=C\c1ccc(O)c(C(=O)Nc2ccc(C(F)(F)F)cc2)c1)[C@@H](C)O)[C@@H](C)O)[C@@H](C)O)C(=O)N[C@@H](CCCCN)C(=O)N1CCC[C@H]1C(=O)N[C@@H](CCCCN)C(=O)NCC(N)=O` (X4-TKPKGTKPKGTKPKGTKPKG-NH2), the selectivity ratio in data set [1] and in [4] was greater than 2.4 in each case. The outcome in [2], in data set [3], in data set [5] and in [7] was Active. Moreover, the IC50 with HepG2 and with MONO-MAC-6 was greater than 200 µM each time. Further, the results for the MIC in data set [10] and in data set [6] were 41.2 µM (≈ 100 µg/mL) and 82.4 µM (≈ 200 µg/mL), respectively.

With `CCCCCCCCCC(=O)NCCCC[C@H](NC(=O)[C@@H]1CCCN1C(=O)[C@H](CCCCN)NC(=O)[C@@H](NC(=O)CO/N=C(\C)c1ccc(NC(=O)c2cc(Br)ccc2O)cc1)[C@@H](C)O)C(=O)NCC(N)=O` ({Benzoyl(5-Br-2-OH)}-[X1]TKPK(Decanoyl)G-NH2), the selectivity ratio turned out to be 0.3 in data set [1] and 0.4 in data set [4]. The result in data set [2], in [3], in data set [5] and in data set [7] was Active. Also, the IC50 with HepG2 is 55.8 µM; in the data set with MONO-MAC-6, 72.6 µM. The MIC in data set [10] and in data set [6] was 186 µM (≈ 200 µg/mL) throughout. Further, the Stability entry in data set [13] is reported as “Unstable”.

`CCCCCCCCCCCCCCCC(=O)NCCCC[C@H](NC(=O)[C@@H]1CCCN1C(=O)[C@H](CCCCN)NC(=O)[C@@H](NC(=O)CO/N=C(\C)c1ccc(NC(=O)c2cc(Br)ccc2O)cc1)[C@@H](C)O)C(=O)NCC(N)=O` ({Benzoyl(5-Br-2-OH)}-[X1]TKPK(Palmitoyl)G-NH2): the selectivity ratio in data set [1] came out at 0.1; in [4] it was 0.3. In addition, the outcome in data set [2], in data set [3], in data set [5] and in data set [7] was Active. Besides, the results for the IC50 in the data set on HepG2 and with MONO-MAC-6 were 23.2 µM and 53.8 µM, respectively. The MIC in [10] and in data set [6] was 173 µM (≈ 200 µg/mL) throughout. Moreover, in data set [13], the Stability entry is on record as “Unstable”.

Regarding `CCCCCCCCCCCCCCCC(=O)NCCCC[C@H](NC(=O)[C@@H]1CCCN1C(=O)[C@H](CCCCN)NC(=O)[C@@H](NC(=O)CNC(=O)[C@H](CCCCN)NC(=O)[C@@H]1CCCN1C(=O)[C@H](CCCCN)NC(=O)[C@@H](NC(=O)CNC(=O)[C@H](CCCCN)NC(=O)[C@@H]1CCCN1C(=O)[C@H](CCCCN)NC(=O)[C@@H](NC(=O)CO/N=C(\C)c1ccc(NC(=O)c2cc(Br)ccc2O)cc1)[C@@H](C)O)[C@@H](C)O)[C@@H](C)O)C(=O)NCC(=O)N[C@H](C(=O)N[C@@H](CCCCN)C(=O)N1CCC[C@H]1C(=O)N[C@@H](CCCCN)C(=O)NCC(N)=O)[C@@H](C)O` ({Benzoyl(5-Br-2-OH)}-[X1]TKPKGTKPKGTKPK(Palmitoyl)GTKPKG-NH2), the results for the selectivity ratio in data set [1] and in [4] were 0.5 and 0.3, respectively. The outcome in [2], in data set [3], in [5] and in data set [7] was Active. The Retention_time in data set [12] was 17.3 min. Further, the IC50 is 40.4 µM in the data set with HepG2 and 20.9 µM in the data set with MONO-MAC-6. For the same molecule, the MIC in data set [10] and in data set [6] was 74.3 µM (≈ 200 µg/mL) throughout. The Stability entry in data set [13] is “Unstable”.

For the origin of these results see ChEMBL document CHEMBL5252539, “In vitro biological evaluation of new antimycobacterial salicylanilide-tuftsin conjugates” (Eur J Med Chem, 2017).
